Experimental data reported in ChEMBL document CHEMBL1135573, “New stereocontrolled synthesis and biological evaluation of 5-(1'-hydroxyalkyl)-3-methylidenetetrahydro-2-furanones as potential cytotoxic agents” (J Med Chem, 2002).

How the values were obtained:
HL-60 = experiment: Compound was evaluated for in vitro cytotoxic activity against human HL-60 leukemia cell line; type: functional, cell-based
L1210 = experiment: Compound was evaluated for in vitro cytotoxic activity against mouse L-1210 leukemia cell line; type: functional, cell-based
[1] = Partition coefficient (logP); type: physicochemical; settings: octanol/water
Outline: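 log P (1-octanol/water) computed with a standard software package. For one analogue it was also measured by a spectrophotometric method.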

Molecule	logP [1]	IC50 (HL-60; Homo sapiens, HL-60)	IC50 (L1210; Mus musculus, L1210)	IC50 (L1210; l1210)	IC50 (HL-60; hl-60)
C=C1C[C@H]([C@@H](O)CCC)OC1=O	–	52.6 µM	16.9 µM	–	–
C=C1C[C@](C)(CO)OC1=O	0.44	51.3 µM	26.7 µM	–	–
CARBOPLATIN	–	–	–	9.7 µM	2.9 µM
C=C1C[C@H]([C@H](C)O)OC1=O	–	46.8 µM	17.3 µM	–	–
C=C1C[C@H]([C@@H](O)c2ccccc2)OC1=O	–	41.2 µM	7.5 µM	–	–

Further lines, with some results ahead:

logP [1]	Molecule	IC50 (HL-60; Homo sapiens, HL-60)	IC50 (L1210; Mus musculus, L1210)	IC50 (L1210; l1210)	IC50 (HL-60; hl-60)
1.8	C=C1C[C@H]([C@H](O)c2ccccc2)OC1=O	36.4 µM	6.9 µM	8 µM	–
1.59	C=C1C[C@H]([C@H](O)CCC)OC1=O	51.9 µM	18.5 µM	–	–
0.55	C=C1C[C@H]([C@@H](C)O)OC1=O	47.3 µM	19.3 µM	–	–
